# Results reported in ChEMBL document CHEMBL1144008, “Synthesis, nitric oxide release, and anti-leukemic activity of glutathione-activated nitric oxide prodrugs: Structural analogues of PABA/NO, an anti-cancer lead compound” (Bioorg Med Chem, 2008).
# Key:
# [1] = Nitric oxide release at 100 to 150 nM in pH7.4 in presence of GSH; format: functional
# Method in brief: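 Performed in 0.1 M pH 7.4 phosphate buffer with 1 mM GSH, sparged with inert gas until detector baseline was steady. Prodrug stock injected to final 100–150 nM. NO release followed at 37 °C. Area under the release curve integrated to give mol NO released per mol compound.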
# [2] = test system: HL-60; test: Antiproliferative activity against human HL60 cells by MTS assay; format: functional, cell-based
# Method in brief: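 HL-60 human myeloid leukemia cells grown in RPMI 1640 with 10% FBS, 37 °C, 5% CO2. Seeded 10,000 cells/100 µL; compounds (DMSO stocks serially diluted in PBS, final DMSO 0.5%) added 24 h after plating. Viable cells read by MTS after 3 days. IC50 from nonlinear fit of absorbance vs concentration to a Hill-slope equation.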
SMILES,Activity [1],IC50 [2]
CN(C)/[N+]([O-])=N/Oc1cc(Nc2ccc(CO)cc2)c([N+](=O)[O-])cc1[N+](=O)[O-],100%,6.8 µM
CN(C)/[N+]([O-])=N\Oc1cc(O)c([N+](=O)[O-])cc1[N+](=O)[O-],0%,> 25 µM
COc1ccc2cc(C(C)C(=O)Oc3cc(O/N=[N+](\[O-])N(C)C)c([N+](=O)[O-])cc3[N+](=O)[O-])ccc2c1 (stereo not given),5%,> 25 µM
CC(=O)Oc1ccccc1C(=O)Oc1cc(O/N=[N+](\[O-])N(C)C)c([N+](=O)[O-])cc1[N+](=O)[O-],7%,> 25 µM
CC(=O)Nc1ccc(Oc2cc(O/N=[N+](\[O-])N(C)C)c([N+](=O)[O-])cc2[N+](=O)[O-])cc1,93%,2.3 µM
CN(C)/[N+]([O-])=N/Oc1cc(OC(=O)c2ccc(N)cc2)c([N+](=O)[O-])cc1[N+](=O)[O-],63%,13 µM
CC(C)Cc1ccc(C(C)C(=O)Oc2cc(O/N=[N+](\[O-])N(C)C)c([N+](=O)[O-])cc2[N+](=O)[O-])cc1 (stereo not given),0%,> 25 µM
CC(=O)Nc1ccc(C(=O)Oc2cc(O/N=[N+](\[O-])N(C)C)c([N+](=O)[O-])cc2[N+](=O)[O-])cc1,20%,22 µM
CNc1ccc(C(=O)Oc2cc(O/N=[N+](\[O-])N(C)C)c([N+](=O)[O-])cc2[N+](=O)[O-])cc1,73%,3.9 µM
CN(C)/[N+]([O-])=N/Oc1cc(OC(=O)c2ccccc2)c([N+](=O)[O-])cc1[N+](=O)[O-],15%,> 25 µM
CN(C)/[N+]([O-])=N/Oc1cc(OC(=O)c2cccnc2)c([N+](=O)[O-])cc1[N+](=O)[O-],4%,> 25 µM
CN(C(=O)c1ccccc1)c1cc(O/N=[N+](\[O-])N(C)C)c([N+](=O)[O-])cc1[N+](=O)[O-],99%,1.6 µM
CN(C)c1ccc(C(=O)Oc2cc(O/N=[N+](\[O-])N(C)C)c([N+](=O)[O-])cc2[N+](=O)[O-])cc1,30%,> 25 µM
CC(=O)Nc1ccc(S(=O)(=O)Oc2cc(O/N=[N+](\[O-])N(C)C)c([N+](=O)[O-])cc2[N+](=O)[O-])cc1,96%,3.9 µM
CCN(C(=O)c1ccccc1)c1cc(O/N=[N+](\[O-])N(C)C)c([N+](=O)[O-])cc1[N+](=O)[O-],100%,1.4 µM
